Experimental findings from PubChem BioAssay are described below.

Calls of active or inactive are those of the source. Cut-off read from the data, not from the text of the source, unless noted: active = inhibition above about 30%; inactive = the rest.

Test [1] is described as follows: SK-BR-3 cell growth inhibitors, pilot screen, 24 h, human (AID 572;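 active = viability at or below 10% of carrier control in both of two separate runs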;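 note: compound exposure lasted between 18 and 24 h rather than exactly 24 h; 100% = carrier-treated control wells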). As to conditions: SK-BR-3 viability, CellTiter-Glo luminescence, at 10 µM, stronger effect = lower value. (In ATP-based viability assays light output follows the ATP content of the culture.)
Test [2] can be described thus: HUVEC growth inhibition – cell-based, human, primary screen (AID 575;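 active = viability at or below 30% in both replicate assays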;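 note: 100% = median of untreated cell wells with 0.1% DMSO on each plate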). As to conditions: HUVEC proliferation, CellTiter-Glo luminescence, 72 h; at 10 µM; stronger effect = lower value. Put shortly:
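Assay system: Primary human umbilical vein endothelial cells | Quantity: 1250 cells per well | Medium: Supplemented EBM, 2% fetal bovine serum | Detection: CellTiter-Glo luminescence measuring cellular ATP | Read-out: % viability vs DMSO wells | Plate: Collagen-coated 384-well format | Times: 72 h exposure, 37 °C, 5% CO2, 30 min RT equilibration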

A short description of test [3]: growth inhibitors of H69AR lung tumor, primary screen, human, duplicate replicates (AID 580;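 active = viability at or under a set limit in both replicates, limit being median viability minus 3 SD, cut at about 48% in these data, passing the limit was not always enough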;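 note: 100% = mean luminescence of untreated wells and 0% = no signal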). Particulars: H69AR lung tumor cells viability, ATP luminescence, 72 h; at 10 µM; stronger effect = lower value.
The nature of test [4]: reversal of MRP1-mediated doxorubicin resistance, pilot screen, H69AR cells, doxorubicin co-treatment (AID 601;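 active = viability loss from added drug above about 55%, and viability with drug at most 40%, in both replicates, limit read from the data, passing the limit was not always enough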). Particulars: CellTiter-Glo, 72 h, at 10 µM; for differential viability (reversal): stronger effect = higher value.
Test [5] in a line: 384-well plate pilot, post-Golgi transport modulator project, inhibition of yeast transport mutant growth (AID 636; in the data active = inhibition above about 31%). Particulars: absorbance 615 nm, about 18 h, stronger effect = higher value.
The nature of test [6]: growth suppression of yeast trafficking mutant, preliminary HTS, modulators of trafficking downstream of Golgi apparatus project, 1536-format plate, OD 615 nm (AID 637). As to conditions: yeast transport mutant growth, absorbance 615 nm, 18 h; stronger effect = higher value.
Setting [7] is: H69AR cells + 2 uM doxorubicin, measured here: viability with 2 uM doxorubicin, stronger effect = lower value.
Setting [8] is: H69AR cells, compound alone cytotoxicity.

As usually defined, the viability is a read-out of living cells in per cent, often relative to untreated cells. By inhibition is commonly meant the change of the read-out against control, counted positive when it falls. Take `O=C(COC(=O)c1ccccc1C(=O)c1ccccc1)c1ccco1`: the viability in test [1] is 59% (inactive); in test [2] it was 105% (inactive); in test [3], 90.3% (inactive); in test [4] (setting [7]), 87.8%; in test [4] (setting [8]) it was 90.3%. Besides, the differential viability (reversal) in test [4] (H69AR cells + 2 uM doxorubicin) is 2.52% (inactive). Further, the inhibition in test [5] was -1.1% (inactive); in test [6], 2.36% (inactive).

On to `CC(C)(Oc1ccc(CCNC(=O)c2ccc(Cl)cc2)cc1)C(=O)O`, for which the viability in test [1] was 95% (inactive); in test [2], 83.1% (inactive); in test [3] it was 105% (inactive); in test [4] (setting [7]) it was 96.8%; in test [4] (setting [8]), 105%. For the same compound, the differential viability (reversal) in test [4] (H69AR cells + 2 uM doxorubicin) was 8.17% (inactive). The results for the inhibition in test [5] and in test [6] were -4.29% (inactive) and -0.67% (inactive), respectively.

With `COCCCN1C(=O)C(=O)/C(=C(/O)c2ccc(OC)cc2)C1c1ccc(O)c(OC)c1` (stereo unspecified), the viability in test [1] was 104% (inactive); in test [2], 109% (inactive); in test [3], 103% (inactive); in test [4] (setting [7]) it was 96.9%; in test [4] (setting [8]) it was 103%. The differential viability (reversal) in test [4] (H69AR cells + 2 uM doxorubicin) is 6.55% (inactive). Further, the inhibition in test [5] is -2.53% (inactive); in test [6] it was -1.45% (inactive).

For `CCN(CC)CCNC(=O)c1ccc(NC(C)=O)cc1`, the viability is 136% (inactive) in test [1]; 96.6% (inactive) in test [2]; 94.8% (inactive) in test [3]; 102% in test [4] (setting [7]); 94.8% in test [4] (setting [8]). In addition, the differential viability (reversal) in test [4] (H69AR cells + 2 uM doxorubicin) is -6.82% (inactive). Besides, the results for the inhibition in test [5] and in test [6] were -1.69% (inactive) and 3.5% (inactive), respectively.

On to `Cc1ccc(-c2nnc3c4ccccc4c(C)nn23)cc1NC(=O)c1ccco1`, for which the viability was 81.5% (inactive) in test [1]; 98.2% (inactive) in test [2]; 91.8% (inactive) in test [3]; 95.7% in test [4] (setting [7]); 91.8% in test [4] (setting [8]). The differential viability (reversal) in test [4] (H69AR cells + 2 uM doxorubicin) is -3.85% (inactive). Moreover, the inhibition was -5.27% (inactive) in test [5] and 6.51% (inactive) in test [6].

As for `CC(COc1ccccc1)N(CCCl)Cc1ccccc1` (stereo unspecified), the viability in test [1] was 107% (inactive); in test [2], 78.2% (inactive); in test [3], 56.1% (inactive); in test [4] (setting [7]) it was 46.7%; in test [4] (setting [8]), 56.1%. Also, the differential viability (reversal) in test [4] (H69AR cells + 2 uM doxorubicin) is 9.34% (inactive). The inhibition in test [5] was -0.65% (inactive); in test [6], -3.33% (inactive).

For `CCN=C1SC(CC(=O)Nc2ccccc2OCC)C(=O)N1CC` (stereo unspecified), the viability in test [1] was 96% (inactive); in test [2], 94.3% (inactive); in test [3], 94.5% (inactive); in test [4] (setting [7]) it was 86.4%; in test [4] (setting [8]), 94.5%. Moreover, in test [4] (H69AR cells + 2 uM doxorubicin), the differential viability (reversal) is 8.11% (inactive). Besides, the inhibition is -2.05% (inactive) in test [5] and -2.74% (inactive) in test [6].

For the compound `CCCOc1cccc(NC(=O)c2c(-c3ccccc3)noc2C)c1`, the viability was 94% (inactive) in test [1]; 89.7% (inactive) in test [2]; 86.7% (inactive) in test [3]; 102% in test [4] (setting [7]); 86.7% in test [4] (setting [8]). Besides, the differential viability (reversal) in test [4] (H69AR cells + 2 uM doxorubicin) is -15.2% (inactive). The inhibition in test [5] was 0.78% (inactive); in test [6] it was -1.97% (inactive).

Consider `O=C(Nc1ccc(NC(=O)c2ccco2)nc1)c1cccnc1`, for which the viability is 102% (inactive) in test [1]; 121% (inactive) in test [2]; 88.7% (inactive) in test [3]; 90.6% in test [4] (setting [7]); 88.7% in test [4] (setting [8]). Besides, the differential viability (reversal) in test [4] (H69AR cells + 2 uM doxorubicin) is -1.89% (inactive). In addition, the inhibition in test [5] is -7.4% (inactive); in test [6], 0.65% (inactive).

As for `CC(C)(C)C1=Nn2c(nnc2-c2n[nH]c3c2CCC3)SC1`, the viability in test [1] is 87% (inactive); in test [2] it was 97.3% (inactive); in test [3], 85.9% (inactive); in test [4] (setting [7]), 90.6%; in test [4] (setting [8]), 85.9%. Further, the differential viability (reversal) in test [4] (H69AR cells + 2 uM doxorubicin) was -4.71% (inactive). The figures for the inhibition in test [5] and in test [6] were -7.26% (inactive) and 4.68% (inactive), respectively.

With `COc1ccc(S(=O)(=O)NCCCN2CCOCC2)c2ccccc12`, the viability in test [1] was 102% (inactive); in test [2] it was 101% (inactive); in test [3] it was 86.8% (inactive); in test [4] (setting [7]), 81.1%; in test [4] (setting [8]), 86.8%. For the same compound, the differential viability (reversal) in test [4] (H69AR cells + 2 uM doxorubicin) is 5.68% (inactive). Also, the figures for the inhibition in test [5] and in test [6] were -6.53% (inactive) and -0.18% (inactive), respectively.

As for `Cc1nn(-c2ccc(F)cc2)c2sc(C(=O)N3CCCCCC3)cc12`, the viability in test [1] was 93% (inactive); in test [2] it was 92% (inactive); in test [3] it was 78.8% (inactive); in test [4] (setting [7]), 92.8%; in test [4] (setting [8]), 78.8%. For the same compound, the differential viability (reversal) in test [4] (H69AR cells + 2 uM doxorubicin) is -14% (inactive). The figures for the inhibition in test [5] and in test [6] were -2.7% (inactive) and 12.2% (inactive), respectively.

For the compound `O=C(O)c1ccc(S(=O)(=O)Cc2ccccc2)cc1`, the viability in test [1] was 95% (inactive); in test [2], 102% (inactive); in test [3] it was 87.3% (inactive); in test [4] (setting [7]) it was 95.2%; in test [4] (setting [8]), 87.3%. In addition, the differential viability (reversal) in test [4] (H69AR cells + 2 uM doxorubicin) is -7.88% (inactive). Moreover, the inhibition is -3.29% (inactive) in test [5] and 1.45% (inactive) in test [6].

For the compound `Cc1cc(C)cc(NC(=O)CN(C)S(=O)(=O)c2cnc[nH]2)c1`, the viability is 113% (inactive) in test [1]; 104% (inactive) in test [2]; 100% (inactive) in test [3]; 91.3% in test [4] (setting [7]); 100% in test [4] (setting [8]). The differential viability (reversal) in test [4] (H69AR cells + 2 uM doxorubicin) is 8.86% (inactive). Moreover, the inhibition in test [5] was -2.13% (inactive); in test [6] it was -6.36% (inactive).

Take `COc1ccc(-c2cc3ccc(OCc4nn[nH]n4)cc3oc2=O)cc1`: the viability in test [1] is 104% (inactive); in test [2] it was 99.2% (inactive); in test [3], 102% (inactive); in test [4] (setting [7]) it was 87.5%; in test [4] (setting [8]), 102%. For the same compound, the differential viability (reversal) in test [4] (H69AR cells + 2 uM doxorubicin) is 14.1% (inactive). Moreover, the inhibition in test [5] is -6.58% (inactive); in test [6], 1.29% (inactive).

Regarding `CNC(=O)OC(C)CNS(=O)(=O)c1ccc(C)cc1` (stereo unspecified), the viability was 60% (inactive) in test [1]; 106% (inactive) in test [2]; 97% (inactive) in test [3]; 90.8% in test [4] (setting [7]); 97% in test [4] (setting [8]). In test [4] (H69AR cells + 2 uM doxorubicin), the differential viability (reversal) is 6.22% (inactive). In addition, the inhibition was -7.4% (inactive) in test [5] and 0.55% (inactive) in test [6].

In the case of `COc1ccc(Nc2nc(Nc3ccc(OC)cc3)nc(-n3[nH]c(=O)c(C)c3C)n2)cc1`, the viability in test [1] is 79% (inactive); in test [2], 92.8% (inactive); in test [3], 12.1% (active); in test [4] (setting [7]) it was 11%; in test [4] (setting [8]), 12.1%. For the same compound, in test [4] (H69AR cells + 2 uM doxorubicin), the differential viability (reversal) was 1.18% (inactive). Moreover, the inhibition was -4.32% (inactive) in test [5] and 16.9% (inactive) in test [6].
